What is called ED50 is the dose that gives a 50% effect, or the effect in half of the subjects. For orientation: MIC means the lowest concentration that inhibits growth of the organism. A low value points to a more susceptible organism. The MIC50 is the lowest concentration that inhibits either 50% of growth or 50% of the strains tested, depending on the study. A higher MIC50 goes with lower susceptibility. Usually MIC80 stands for the lowest concentration that inhibits either 80% of growth or 80% of the strains tested, depending on the study. A lower MIC80 goes with higher susceptibility. As usually defined, the MIC90 is an inhibitory concentration at the 90% level, which refers to growth in some studies and to a panel of isolates in others.

In brackets after ≈: the same amount, converted by molar mass. Some results are limits rather than exact numbers.

From ChEMBL document CHEMBL1128396, “Synthesis and biological evaluation of a series of new parenteral optically active 3-[[(N-alkylpyridinium-4'-yl)thio]methyl]-2-oxaisocephems” (1995) come the findings set out here.

Assay type in all cases: functional
The test system of assay [1] is Mus musculus. Put plainly: Antibacterial activity was determined against MRSA 5129 at a challenge dose of 1.38*10e8 (cells/mouse) administered subcutaneously. Particulars: sc. A digest of the protocol:
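Male ICR mice (~20 g, 10 per dose group) were challenged intraperitoneally with 0.5 mL of about 10-100 times the LD50. Inoculum was an overnight 37 °C tryptic soy broth culture suspended in fresh broth with 5% gastric mucin. Various subcutaneous doses were given 1 h post-infection. Survivors were counted on day 7, and ED50 with 95% confidence limits was derived by probit.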

Assay [2] concerns Staphylococcus epidermidis. Put plainly: Antibacterial activity was determined against Staphylococcus epidermidis ATCC 12228 (Gram-positive). A digest of the protocol: (§1)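 2-fold agar dilution on Müller-Hinton agar. Overnight broth cultures were diluted to about 10^6 CFU/mL, and 10^4 CFU/spot was applied to plates with graded drug concentrations. Plates were incubated 18 h at 37 °C.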

For assay [3], the system named is Mus musculus. Put plainly: Antibacterial activity was determined against MRSA 5038 at a challenge dose of 1.00*10e7 (cells/mouse) administered subcutaneously. Particulars: sc. In outline:
(§2)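 Cultures were grown overnight at 37 °C in tryptic soy broth (S. aureus, MRSA, E. faecalis) or Müller-Hinton broth (E. coli, S. pneumoniae). Graded doses were given subcutaneously 1 h post-infection. ED50 was calculated by probit from day-7 survival, with 95% confidence limits.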

The next assay deals with Serratia marcescens. The assay is described as follows: Antibacterial activity was determined against Serratia marcescens ATCC 12648 (Gram-negative). In outline: as §1
The next assay concerns Pseudomonas aeruginosa. The assay is described as follows: Antibacterial activity was determined against Pseudomonas aeruginosa ATCC 10145 (Gram-negative). A digest of the protocol: as §1
Assay [4] concerns Staphylococcus aureus. The assay is described as follows: […] was determined against MRSA 5129.
The next assay has as its system Klebsiella pneumoniae. Put plainly: Antibacterial activity was determined against Klebsiella pneumoniae NCTC 9632 (Gram-negative). A digest of the protocol:
as §1

The subject of a further assay is Escherichia coli. Put plainly: Antibacterial activity was determined against Escherichia coli NIHJ JC-2 (Gram-negative). In outline:
as §1

Assay [5] concerns Enterococcus faecalis. The assay is described as follows: Antibacterial activity was determined against Enterococcus faecalis ATCC 21212 (Gram-positive). In outline: as §1
Assay [6] deals with Mus musculus. The assay is described as follows: Antibacterial activity was determined against Staphylococcus aureus Smith at a challenge dose of 1.32*10e7 (cells/mouse) (sc) administered. A digest of the protocol:
as §2

Assay [7] concerns Staphylococcus aureus. The assay is described as follows: Antibacterial activity was determined against Methicillin-resistant Staphylococcus aureus (MRSA) 5038 (Gram-positive).
In assay [8] the test system is Staphylococcus aureus. The assay is described as follows: Antibacterial activity was determined against Staphylococcus aureus FDA 209P (Gram-positive). A digest of the protocol:
as §1

Assay [9] has as its system Mus musculus. Put plainly: Antibacterial activity was determined against Escherichia coli 29 at a challenge dose of 1.35*10e6 (cells/mouse) administered subcutaneously. Particulars: sc. A digest of the protocol: as §2
Assay [10] relates to Staphylococcus aureus. Put plainly: In vitro antibacterial activity against clinical isolates methicillin-resistant Staphylococcus aureus was determined. A digest of the protocol:
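2-fold agar dilution on Müller-Hinton agar. Overnight broth cultures were diluted to about 10^6 CFU/mL, and 10^4 CFU/spot was applied to plates with graded drug concentrations.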

The test system of a further assay is Streptococcus pneumoniae. The assay is described as follows: In vitro antibacterial activity against clinical isolates Ampicillin-insensitive Streptococcus pneumoniae was determined. A digest of the protocol: as §1
Assay [11] concerns Mus musculus. The assay is described as follows: Antibacterial activity was determined against MRSA 5120 at a challenge dose of 7.6*10e7 (cells/mouse) administered subcutaneously. Particulars: sc. In outline:
as §2

The subject of assay [12] is Enterococcus faecalis. The assay is described as follows: In vitro antibacterial activity against clinical isolates Enterococcus faecalis was determined. A digest of the protocol: as §1
In assay [13] the test system is Mus musculus. Put plainly: Antibacterial activity was determined against Enterococcus faecalis C 0063 at a challenge dose of 7.00*10e7 (cells/mouse) administered subcutaneously. Particulars: sc. A digest of the protocol:
as §2

The subject of assay [14] is Mus musculus. The assay is described as follows: Antibacterial activity was determined against Staphylococcus aureus Smith at a challenge dose of 1.32*10e7 (cells/mouse) administered subcutaneously (value in parentheses indicates 95% CL). Particulars: sc. A digest of the protocol: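 Cultures were grown overnight at 37 °C in tryptic soy broth (S. aureus, MRSA, E. faecalis) or Müller-Hinton broth (E. coli, S. pneumoniae). Graded doses were given subcutaneously 1 h post-infection.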

The test system of assay [15] is Staphylococcus aureus. Put plainly: […] was determined against MRSA 5120.
For assay [16], the system named is Mus musculus. The assay is described as follows: Antibacterial activity was determined against Staphylococcus aureus Smith at a challenge dose of 1.32*10e7 (cells/mouse) administered subcutaneously. Particulars: sc. In outline: as §2

Consider `C[n+]1ccc(SCC2=C(C(=O)O)N3C(=O)[C@@H](NC(=O)/C(=N\OC4CCCC4)c4csc(N)n4)[C@H]3CO2)cc1.O=S(=O)([O-])O`, for which the ED50 with Mus musculus [1] was 3.91 mg/kg; with Mus musculus [3], 3.4 mg/kg; in the assay on Mus musculus [6] it was 0.08 mg/kg; in the assay on Mus musculus [9] it was 0.09 mg/kg. The MIC in assay [2] stood at 0.05 µg/mL; against Serratia marcescens, 1.56 µg/mL; in the assay on Pseudomonas aeruginosa it was 6.25 µg/mL; in the assay on Staphylococcus aureus [4], 6.25 µg/mL; in the assay with Klebsiella pneumoniae, 0.2 µg/mL; in the assay with Escherichia coli, 0.39 µg/mL. Moreover, the minimum inhibitory concentration (MIC) is 1.56 µg/mL in the assay with Enterococcus faecalis [5], 3.13 µg/mL against Staphylococcus aureus [7] and 0.05 µg/mL in the assay on Staphylococcus aureus [8].
Consider `CO/N=C(\C(=O)N[C@@H]1C(=O)N2C(C(=O)[O-])=C(C[n+]3cccc4c3CCC4)CS[C@H]12)c1csc(N)n1` [CEFPIROME], for which the MIC50 against Staphylococcus aureus [10] amounted to 50 µg/mL (≈ 97.2 µM); in the assay with Streptococcus pneumoniae it was 0.39 µg/mL (≈ 0.758 µM); against Enterococcus faecalis [12], 50 µg/mL (≈ 97.2 µM). The MIC80 against Staphylococcus aureus [10] is 100 µg/mL (≈ 194 µM); in the assay on Streptococcus pneumoniae it was 0.78 µg/mL (≈ 1.52 µM); against Enterococcus faecalis [12] it was 100 µg/mL (≈ 194 µM). Moreover, the MIC90 was determined as 100 µg/mL (≈ 194 µM) against Staphylococcus aureus [10], 0.78 µg/mL (≈ 1.52 µM) against Streptococcus pneumoniae and 100 µg/mL (≈ 194 µM) in the assay with Enterococcus faecalis [12]. The MIC in assay [2] is 0.39 µg/mL (≈ 0.758 µM); with Serratia marcescens it was 0.2 µg/mL (≈ 0.389 µM); against Pseudomonas aeruginosa, 6.25 µg/mL (≈ 12.1 µM); against Klebsiella pneumoniae it was 0.05 µg/mL (≈ 0.0972 µM); in the assay with Escherichia coli, 0.05 µg/mL (≈ 0.0972 µM); in the assay on Enterococcus faecalis [5] it was 25 µg/mL (≈ 48.6 µM). Also, the values for the minimal inhibitory concentration (MIC) in the assay with Staphylococcus aureus [15], in the assay on Staphylococcus aureus [7] and with Staphylococcus aureus [8] were 50 µg/mL (≈ 97.2 µM), 100 µg/mL (≈ 194 µM) and 0.39 µg/mL (≈ 0.758 µM), respectively. The 50% effective dose (ED50) in the assay on Mus musculus [11] was 27.7 mg/kg; in the assay with Mus musculus [13], above 100 mg/kg; in the assay with Mus musculus [14] it was 1.72 mg/kg; in the assay with Mus musculus [9], 0.64 mg/kg.
On to `CN[C@H](CC(C)C)C(=O)N[C@H]1C(=O)N[C@@H](CC(N)=O)C(=O)N[C@H]2C(=O)N[C@H]3C(=O)N[C@H](C(=O)N[C@H](C(=O)O)c4cc(O)cc(O)c4-c4cc3ccc4O)[C@H](O)c3ccc(c(Cl)c3)Oc3cc2cc(c3O[C@@H]2O[C@H](CO)[C@@H](O)[C@H](O)[C@H]2O[C@H]2C[C@](C)(N)[C@H](O)[C@H](C)O2)Oc2ccc(cc2Cl)[C@H]1O` [VANCOMYCIN], for which the ED50 in the assay on Mus musculus [16] stood at 3.74 mg/kg; in the assay with Mus musculus [1], 18.7 mg/kg; with Mus musculus [3], 2.7 mg/kg; with Mus musculus [11], 11.5 mg/kg. In the assay on Staphylococcus aureus [10], this molecule came in with an MIC50 of 1.56 µg/mL (≈ 1.08 µM). The molecule also gave an MIC80 with Staphylococcus aureus [10] of 1.56 µg/mL (≈ 1.08 µM). In the assay with Staphylococcus aureus [10], this molecule registered an MIC90 of 1.56 µg/mL (≈ 1.08 µM). Also, the minimum inhibitory concentration (MIC) in assay [2] is 3.13 µg/mL (≈ 2.16 µM); against Serratia marcescens, above 100 µg/mL; against Pseudomonas aeruginosa, above 100 µg/mL; with Staphylococcus aureus [4] it was 0.78 µg/mL (≈ 0.538 µM); against Klebsiella pneumoniae, above 100 µg/mL; with Escherichia coli it was above 100 µg/mL. In addition, the MIC against Enterococcus faecalis [5], against Staphylococcus aureus [15], in the assay with Staphylococcus aureus [7] and against Staphylococcus aureus [8] was 0.78 µg/mL (≈ 0.538 µM) each time.
